Source: ChEMBL document CHEMBL2157878, “In vitro cellular uptake and dimerization of signal transducer and activator of transcription-3 (STAT3) identify the photosensitizing and imaging-potential of isomeric photosensitizers derived from chlorophyll-a and bacteriochlorophyll-a” (J Med Chem, 2011)
Active and inactive are the calls of the source. No cut-off for these calls is given here.

How the values were obtained:
[1] = Photostability of the compound in 17% bovine calf serum assessed as rate of photobleaching at 6.5 uM after 20 to 22 mins in presence of light (75 mW/cm'2); format: ADME; conditions: cattle, read-out: Drug degradation
Outline: (§1)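 Equimolar (6.5 μM) photosensitizer solutions in 17% bovine calf serum were irradiated at 75 mW/cm². Absorption spectra were recorded at successive time points, and the normalized long-wavelength absorbance was plotted against time to follow photobleaching.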

Colon 26 [2] = test: Photosensitizing activity in mouse Colon 26 assessed as cell viability at 0.0625 uM after 24 hrs followed by illumination with 665 nm laser light and 48 hrs incubation in dark by MTT assay in presence of serum; format: functional, cell-based
Outline: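 Colon26 cells, 3×10³/well in RPMI/10% FCS, were incubated 24 h in the dark with photosensitizer at 0.3 μM or 0.0625 μM. Medium was replaced with drug-free complete medium before illumination at 0–4 J/cm², 3.2 mW/cm², at each compound's peak wavelength (660, 665 or 674 nm). After 48 h in the dark, MTT was added for the last 4 h and absorbance read at 570 nm. Four replicate wells per condition, three independent experiments.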

BCC1 [3] = test: Induction of apoptosis in human BCC1 cells assessed as survival after 24 hrs by trypan blue assay; format: functional, cell-based
Outline: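 BCC1 cells were loaded for 2 h in serum-free DMEM with 2-fold serial dilutions of photosensitizer. After washing, they were illuminated in serum-free medium at 37° with 665 nm dye-laser light for 9 min (3 J/cm²). Cells were then cultured 24 h in DMEM/10% FCS and trypsinized. Trypan blue-excluding cells were counted by hemocytometer and expressed relative to untreated controls.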

Mus musculus [4] = test: Drug uptake in BALB/c mouse xenografted with mouse Colon 26 cells at 1 umol/kg, iv after 24 hrs by fluorescence imaging; format: ADME, organism-based; conditions: in vivo
Outline: (§2)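 BALB/c mice (3/group) with Colon26 tumours (1×10⁶ cells s.c., right axilla, grown to 4–5 mm) were shaved and given 1.0 μmol/kg PS i.v. Whole-body fluorescence imaged under ketamine/xylazine at 24, 48 and 72 h: 540/40 nm illumination, long-pass emission filter, spectral unmixing of autofluorescence. Read-out is mean intensity of a 20 mm tumour ROI (AU), mean ± SD of 3 mice.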

Colon 26 [5] = test: Drug uptake in mouse Colon 26 cells at 800 nM after 24 hrs by flow cytometry; format: ADME, cell-based; conditions: colon 26, 24 h, 0.8 µM
Outline: (§3)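 Colon26 cells seeded at 0.33×10⁶ per well and grown overnight, then given 100–800 nM PS in triplicate at 37°C, with no-PS wells for autofluorescence. Harvested by trypsin, spun cold, and run on flow cytometry (Ex 633 nm, Em 730±45 nm, 10,000 events). Value is mean fluorescence of triplicates minus autofluorescence.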

[6] = Photostability of the compound in 17% bovine calf serum assessed as decrease in rate of photobleaching at 6.5 uM after 40 mins in presence of light (75 mW/cm'2); format: ADME; conditions: cattle; outline: as §1
Colon 26 [7] = test: Antitumor activity against mouse Colon 26 cells xenografted in parenterally dosed BALB/c mouse assessed as tumor cure at 1 umol/kg after 24 hrs followed by illumination with 128 J/cm'2, 14 mW/cm'2 laser light measured after 60 days; format: functional
Outline: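 Subcutaneous Colon26 tumours in BALB/c mice (10/group), dosed at 4–5 mm diameter with 1 μmol/kg PS. At 24 h, unanaesthetised restrained mice received laser light to the tumour (665, 660 or 674 nm by compound; 128 J/cm², 14 mW/cm²). Tumours measured daily (V = L·W²/2). Cure means no palpable tumour by day 60–90. Euthanasia at 400 mm³.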

Colon 26 [8] = test: Drug uptake in mouse Colon 26 cells at 400 nM after 24 hrs by flow cytometry; format: ADME, cell-based; conditions: colon 26, 24 h, 0.4 µM; outline: as §3
Mus musculus [9] = test: Drug uptake in BALB/c mouse xenografted with mouse Colon 26 cells at 1 umol/kg, iv after 72 hrs by fluorescence imaging; format: ADME, organism-based; conditions: in vivo; outline: as §2
BCC1 [10] = test: Increase in STAT3 cross linking level in human BCC1 cells assessed as dimerization of STAT3 after 9 mins by Western blotting in presence of 665 nm light
[11] = Drug uptake in BALB/c mouse tumor xenografted with mouse Colon 26 cells at 1 umol/kg, iv after 24 hrs by fluorescence imaging; format: ADME, organism-based, Neoplasm; conditions: in vivo; outline: as §2
[12] = Drug uptake in human BCC1 cells assessed as deposition in mitochondria at 200 nM after 30 mins by HPPH fluorescence spectrophotometry; format: ADME; conditions: bcc1, 0.5 h, 0.2 µM
Outline: (§4)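 BCC1 cells in subconfluent culture, washed and incubated 30 min in serum-free DMEM with 200 nM PS. Washed free of PS and imaged at 640X under phase contrast and HPPH fluorescence (Ex 410/40, Em 675/750 nm). Cell PS also quantified by solubilising cells and reading fluorescence (Ex 415, Em 667 nm).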

[13] = Drug uptake in human BCC1 cells at 200 nM incubated for 30 mins measured after 4 to 24 hrs by fluorescent microscopy; format: ADME, cell-based; conditions: bcc1, 0.5 h, 0.2 µM
BCC1 [14] = test: Reduction in EGFR levels in human BCC1 cells after 9 mins by Western blotting in presence of 665 nm laser light; format: functional, cell-based
Outline: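 BCC1 cells were incubated 2 h in serum-free DMEM with 2-fold serially diluted photosensitizer, washed, and illuminated with 665 nm light for 9 min (3 J/cm²). They were extracted immediately in RIPA buffer. Extracts (20 μg protein) were run on 6–10% SDS gels and immunoblotted for STAT3, EGFR, p38 and P-p38 with ECL detection. STAT3 crosslinking was scored as percent conversion of monomer into dimer form I.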

Mus musculus [15] = test: Drug uptake in BALB/c mouse xenografted with mouse Colon 26 cells at 1 umol/kg, iv after 48 hrs by fluorescence imaging; format: ADME, organism-based; conditions: in vivo; outline: as §2
[16] = system: BCC1 cells (Homo sapiens); test: Ratio of drug uptake in human BCC1 cells in serum free medium to drug uptake in human BCC1 cells in medium containing 10% fetal calf serum by fluorescent microscopy
[17] = molecular target: MAP kinase p38 (Homo sapiens) (UniProt O15264+Q15759+Q16539+P53778); test: Activation of p38 MAPK in human BCC1 cells assessed as dimerization of STAT3 after 9 mins by Western blotting in presence of 665 nm laser light; format: cell-based
Outline: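 Subconfluent BCC1 cells, 2 h in serum-free DMEM with 2-fold serially diluted PS, then 665 nm dye-laser light for 9 min at 37°C (3 J/cm²) in serum-free medium. Cells extracted immediately and lysed in RIPA. 20 μg protein run on 6–10% SDS gels and immunoblotted for STAT3, p38/P-p38 and EGFR with ECL detection. Crosslinking given as % monomeric STAT3 converted to dimer form I.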

[18] = Drug uptake in human BCC1 cells assessed as deposition in mitochondria at 200 nM after 30 mins by phase contrast microscopy; format: ADME; conditions: bcc1, 0.5 h, 0.2 µM; outline: as §4
[19] = Drug uptake in tumor of BALB/c mouse xenografted with mouse Colon 26 cells at 1 umol/kg, iv after 24 hrs by fluorescence imaging; format: ADME, organism-based, Neoplasm; conditions: in vivo
Outline: (§5)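 BALB/c mice carried subcutaneous Colon26 tumors (1×10⁶ cells, right posterior axilla) grown to 4–5 mm and were given 1 μmol/kg i.v. At 24 h the tumor was surgically removed and imaged, and the skin flap was imaged separately. Excitation was 540/40 nm with long-pass emission, followed by spectral unmixing of autofluorescence.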

Zone of skin = test: Drug uptake in skin of BALB/c mouse xenografted with mouse Colon 26 cells measured after removal of tumor at 1 umol/kg, iv after 24 hrs by fluorescence imaging; format: ADME, organism-based; conditions: in vivo; outline: as §5

| degraded at 6.5 µM [1] [%] | Drug uptake (Mus musculus [4]) | Drug uptake (Colon 26 [5]) | Stability [6] | Drug uptake (Colon 26 [8]) | Drug uptake (Mus musculus [9]) | Drug uptake [11] | Drug uptake [12] | Drug uptake [13] | Drug uptake (Mus musculus [15]) | Ratio [16] | Activity [17] | Drug uptake [18] | Drug uptake [19] | Drug uptake (Zone of skin) | Compound | Activity (Colon 26 [2]) | Activity (BCC1 [3]) | Activity (Colon 26 [7]) | Activity (BCC1 [10]) | Activity (BCC1 [14]) |
| --- | --- | --- | --- | --- | --- | --- | --- | --- | --- | --- | --- | --- | --- | --- | --- | --- | --- | --- | --- | --- |
| 50 | Active | Active | Stable | Active | Active | Not Active | Active | Active | Active | 4 | Active | Active | – | – | CCc1c(C)c2cc3nc(c4c5[nH]c(cc6nc(cc1[nH]2)C(C)=C6C(C)OCc1cccc(I)c1)c(C)c5C(=O)C4)[C@@H](CCC(=O)O)[C@@H]3C (some centres not stated) | Active | Dose-dependent effect | inactive | Active | Active |
| 50 | Active | Active | – | Active | Active | Active | Active | Active | Active | 4 | Active | Active | Active | Not Active | CC[C@H]1c2cc3[nH]c4c(c5nc(cc6[nH]c(cc(n2)[C@@H]1C)c(C(C)OCc1cccc(I)c1)c6C)C(C)=C5CCC(=O)O)CC(=O)c4c3C (some centres not stated) | Active | Dose-dependent effect | 60% | Active | Active |
